Assay results as given in PubChem BioAssay.
Calls of active or inactive are those of the source.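 Rule for the calls, unless noted: active = visual image review flags a hit and inhibition of aggregation exceeds 20%; inconclusive = visual hit but inhibition at or below 20%; inactive = no hit on visual image review.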

Tests used:
[1] = inhibitors of TNFa-induced NFkB p65 translocation, primary screen, imaging, HUVEC, MLSMR starter and 10KST1 sets (AID 438;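 active = inhibition above 20% together with a positive visual image hit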;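 note: compound added about 3h40 before a 20 min TNFalpha stimulation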;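 for inhibition: signal is the nuclear over cytoplasmic p65 intensity ratio per well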); conditions: HUVEC TNFa-induced p65 nuclear translocation; cell count: measured here: nuclei count (cytotoxicity indicator), at 2.08 µM; inhibition: at 2 µM, stronger effect = higher value, 0% TNFa-plus-vehicle, 100% no-TNFa wells
[2] = inhibitors of mutant huntingtin aggregation, primary screen, imaging, exon1htt(103Q)mCFP cells, high-content imaging (AID 483); conditions: exon1htt(103Q)mCFP cell line, aggregate imaging, at 2 µM; inhibition of aggregation: stronger effect = higher value; nuclei count: measured here: cell count, toxicity;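 note: compound exposure lasted 3 days before fixation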;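 for nuclei count: percent of the per-plate median nuclei count of sample wells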
[3] = inhibitors of E-selectin induction by TNFa, primary screen, imaging, HUVEC, immunofluorescence, MLSMR starter and 10KST1 sets (AID 487;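 active = visually confirmed hit in the image check and inhibition above 20%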;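 for inhibition: signal is fraction of cell area covered by stained E-selectin grains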;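 for nuclei count: 100% = median nuclei count of all wells on the same plate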); conditions: HUVEC TNFalpha-induced E-selectin immunofluorescence imaging, at 2 µM; inhibition: stronger effect = higher value; nuclei count: measured here: cell number, toxicity
[4] = target: Voltage-gated potassium channel subunit beta-2 (Rattus norvegicus) (UniProt P62483); assay: KvBeta enzyme negative modulators, primary screen, biochemical, NADPH fluorescence (AID 622;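 active = fluorescence slope higher than the sample average by over 3 SD, cut at about -0.22 in these data, passing the limit was not always enough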;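 note: slope of raw intensity against log time taken from 70 to 1610 s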); conditions: recombinant KvBeta, 4-cyanobenzaldehyde reduction, at 10 µM, stronger effect = higher value
Sequence of Voltage-gated potassium channel subunit beta-2 (Rattus norvegicus) (P62483 whole entry, looked up): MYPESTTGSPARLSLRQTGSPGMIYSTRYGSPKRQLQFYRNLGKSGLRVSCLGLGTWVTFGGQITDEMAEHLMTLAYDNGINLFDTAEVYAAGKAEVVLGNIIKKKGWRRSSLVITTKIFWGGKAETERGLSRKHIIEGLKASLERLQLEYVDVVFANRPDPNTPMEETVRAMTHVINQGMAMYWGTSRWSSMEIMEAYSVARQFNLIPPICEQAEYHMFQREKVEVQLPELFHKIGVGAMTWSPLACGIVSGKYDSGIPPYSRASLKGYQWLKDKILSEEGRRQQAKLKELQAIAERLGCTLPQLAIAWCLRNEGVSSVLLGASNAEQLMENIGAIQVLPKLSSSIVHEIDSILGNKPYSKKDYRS

[5] = target: Voltage-gated potassium channel subunit beta-2 (Rattus norvegicus) (UniProt P62483); assay: KvBeta positive modulators, primary screen, biochemical, NADPH fluorescence (AID 623;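 active = NADPH fluorescence slope more negative than the mean of all samples by about 3 SD, 99.7% confidence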;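 note: fluorescence intensity change per second fitted from 20 to 320 s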); conditions: Recombinant KvBeta, NADPH fluorescence decrease slope, 10 min; at 10 µM; stronger effect = lower value
[6] = target: Muscarinic acetylcholine receptor M4 (Homo sapiens) (UniProt P08173); assay: compounds altering M4/GIRK thallium flux, either direction, primary screen, M4 allosteric agonist project, cell-based, HEK293 M4/GIRK, BTC-AM (AID 625;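 active = fluorescence slope after compound addition differing from the mean of all tested samples at 99.7% confidence, mostly higher but some lower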;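 note: thallium influx through GIRK channels coupled to M4 in HEK293 cells with BTC-AM dye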); conditions: at 10 µM, actives lie on both sides
Sequence of Muscarinic acetylcholine receptor M4 (Homo sapiens) (P08173 whole entry, looked up): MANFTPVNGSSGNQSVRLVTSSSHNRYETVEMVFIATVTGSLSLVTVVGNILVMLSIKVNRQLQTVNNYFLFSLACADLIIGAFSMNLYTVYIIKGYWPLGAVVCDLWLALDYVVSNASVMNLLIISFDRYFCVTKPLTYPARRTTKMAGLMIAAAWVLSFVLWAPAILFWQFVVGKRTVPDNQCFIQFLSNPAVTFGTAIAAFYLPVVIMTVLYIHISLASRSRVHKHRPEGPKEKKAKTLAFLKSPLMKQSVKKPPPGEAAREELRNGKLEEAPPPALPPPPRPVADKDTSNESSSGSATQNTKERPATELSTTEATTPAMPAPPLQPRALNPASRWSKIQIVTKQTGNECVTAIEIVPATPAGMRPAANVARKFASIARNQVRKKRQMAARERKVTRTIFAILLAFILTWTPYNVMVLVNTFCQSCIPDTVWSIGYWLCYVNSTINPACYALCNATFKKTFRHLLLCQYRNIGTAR
In short: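 Material – HEK293 cells with M4 receptor and GIRK channels · Buffer or medium – pH 7.3 thallium assay buffer · Doses – one dose, 10 µM final · Timing – cells overnight at 37 °C, BTC-AM loading 1 h, reads 2 min total · Measured by – kinetic fluorescence with BTC-AM dye · Controls – carbachol and DMSO controls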

[7] = inhibitors of Sendai virus-induced IRF3 signaling, primary screen, TLR/RLR signaling modifier project, cell-based, Sendai virus stimulus, luciferase, 10K MLSCN set (AID 602276;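 active = inhibition at or above 50% at 10 µM; inactive = inhibition below 50%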;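 note: firefly luciferase from ISG56 promoter only with Renilla not read in this screen; 0% = Sendai virus plus DMSO and 100% = medium plus DMSO without virus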); conditions: HEK293 RL24 IRF3 luciferase reporter, at 10 µM, stronger effect = higher value
[8] = inhibitors of poly I:C-induced TLR3 signaling, primary screen, cell-based, poly I:C stimulus, luciferase, 10K MLSCN set (AID 602277;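 active = inhibition of the reporter signal at or above 50%; inactive = inhibition below 50%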); conditions: HEK293-TLR3 RL24 IRF3 luciferase reporter, at 10 µM, stronger effect = higher value
[9] = target: Alpha-2C adrenergic receptor (Homo sapiens) (UniProt P18825); assay: modulators of alpha2C/GIRK thallium flux, primary screen, cell-based, HEK293 alpha2C/GIRK1/2 (AID 624;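 active = fluorescence slope after compound addition differing from the mean of all screened samples at 99.7% confidence, in either direction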;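 note: slope of fluorescence ratio to pre-addition baseline per second over 15 to 24 s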); conditions: thallium flux BTC fluorescence, at 10 µM, actives lie on both sides
Sequence of Alpha-2C adrenergic receptor (Homo sapiens) (P18825 whole entry, looked up): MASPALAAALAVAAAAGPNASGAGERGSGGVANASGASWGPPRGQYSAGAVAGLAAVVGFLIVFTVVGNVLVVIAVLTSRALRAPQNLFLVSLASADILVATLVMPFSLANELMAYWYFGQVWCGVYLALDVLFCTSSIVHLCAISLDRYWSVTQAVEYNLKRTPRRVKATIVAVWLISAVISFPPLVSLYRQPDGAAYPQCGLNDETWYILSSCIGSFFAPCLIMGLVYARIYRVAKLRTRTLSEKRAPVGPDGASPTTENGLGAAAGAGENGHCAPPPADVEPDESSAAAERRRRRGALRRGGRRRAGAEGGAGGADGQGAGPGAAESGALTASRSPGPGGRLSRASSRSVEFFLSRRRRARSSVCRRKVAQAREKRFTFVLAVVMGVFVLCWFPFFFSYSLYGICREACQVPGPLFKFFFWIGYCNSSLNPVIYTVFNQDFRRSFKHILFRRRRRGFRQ

[10] = inhibitors of larval lipid processing in zebrafish, primary screen, whole organism, PED6 fluorescence, gall bladder and intestine (AID 686;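 active = a full or partial loss of lipid-probe fluorescence in the fish gall bladder, intestine or both, judged by eye; inactive = no fluorescence loss, or compound toxic to the fish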;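 note: larvae 5 to 7 days old with five fish per well; signal comes from phospholipase A2 cleavage of quenched PED6 carried via bile; overnight exposure to compound and PED6 before scoring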); conditions: Zebrafish larvae PED6 lipid processing, fluorescence scoring; screened at 20 µM (by protocol)
In short: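 system = live zebrafish larvae aged 5-7 days, whole organism | probe or stimulus = ingested quenched lipid PED6 at 100 nM | doses = 20 µM single dose | timing = overnight exposure | detection = fluorescence microscopy with visual scoring of gall bladder and intestine | read-out = visual per-well fluorescence inhibition score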

Structure (SMILES)	cell count [1]	inhibition [1]	inhibition of aggregation [2]	nuclei count [2]	inhibition [3]	nuclei count [3]	fluorescence slope [4]	NADPH fluorescence slope [5]	fluorescence slope [6]	inhibition [7]	inhibition [8]	slope [9]	outcome [10]
O=c1cc(CSc2nnc(COc3ccc(Cl)cc3)o2)c2ccccc2[nH]1	544	-6.2% (inactive)	8% (inactive)	98.4%	-46.6% (inactive)	153%	-0.497 (inactive)	7.1e-08 (inactive)	0.00464 (inactive)	1.93% (inactive)	-11.9% (inactive)	–	–
CC(C)CN(CC(C)C)c1nc(N)c(C#N)c(CC#N)c1C#N	326	-7% (inactive)	9% (inactive)	102%	-60.7% (inactive)	120%	-0.318 (inactive)	-5e-05 (inactive)	–	–	62.5% (active)	0.00502 (inactive)	inactive
COc1ccc(OC)c(NC(=O)CSc2ncccc2C(=O)O)c1	409	0% (inactive)	-10.4% (inactive)	7.1%	-120% (inactive)	125%	-0.495 (inactive)	-0.000268 (inactive)	0.00462 (inactive)	-1.78% (inactive)	9.5% (inactive)	–	–
COc1ccccc1NC1=C(C)C(=O)CC1	537	10.5% (inactive)	7.8% (inactive)	88.4%	-5.6% (inactive)	102%	-0.246 (inactive)	-3e-05 (inactive)	0.00566 (inactive)	19.4% (inactive)	34% (inactive)	–	–
Cc1cc(S(=O)(=O)N2CCN(c3ncccn3)CC2)ccc1-n1cnnn1	402	7.9% (inactive)	-13.8% (inactive)	101%	–	149%	-0.393 (inactive)	-1e-05 (inactive)	–	-6.32% (inactive)	0.356% (inactive)	0.00528 (inactive)	inactive
Nc1ccc(Sc2nnnn2-c2ccccc2)c(Cl)c1	312	-5.1% (inactive)	8% (inactive)	108%	-4% (inactive)	78.5%	-0.468 (inactive)	-3.4e-05 (inactive)	0.00613 (inactive)	8.66% (inactive)	13% (inactive)	–	–
CCC(=O)N1CCc2cc(S(=O)(=O)CCC(=O)Nc3ccc(C)c(F)c3)ccc21	565	2.7% (inactive)	-3% (inactive)	111%	-119% (inactive)	136%	-0.504 (inactive)	0.000146 (inactive)	0.00659 (inactive)	8.99% (inactive)	14.5% (inactive)	–	–
COCCCNCC(=O)Nc1ccc(OC(F)(F)F)cc1	363	14.4% (inactive)	-4.3% (inactive)	89.5%	–	119%	-0.403 (inactive)	-4.5e-05 (inactive)	–	-4.19% (inactive)	-0.468% (inactive)	0.00627 (inactive)	inactive
O=C(Cn1cccc1C(=O)c1ccccc1)NCCN1CCOCC1	505	12.5% (inactive)	-9.1% (inactive)	114%	25% (inactive)	98.8%	-0.583 (inactive)	-1.2e-05 (inactive)	0.00604 (inactive)	0.991% (inactive)	12.8% (inactive)	–	–
ON=C1/C(=N\O)CC2(C/C1=N/O)OCCO2	408	2.2% (inactive)	22.4% (inactive)	69.5%	7.1% (inactive)	89.7%	-0.532 (inactive)	-3.5e-05 (inactive)	0.00423 (inactive)	17% (inactive)	4.87% (inactive)	–	–
CCn1c(Cc2ccccc2)nnc1SCC(=O)Nc1nc2ccccc2s1	741	-0.5% (inactive)	-25.5% (inactive)	115%	-24.9% (inactive)	97.6%	-0.469 (inactive)	-4.8e-05 (inactive)	0.00499 (inactive)	18.4% (inactive)	17.4% (inactive)	–	–
Cc1c(NC(=O)C(C)OC(=O)COc2cccc3c2OC(C)(C)C3)c(=O)n(-c2ccccc2)n1C (stereo unspecified)	652	-11.6% (inactive)	-3.5% (inactive)	129%	-45.4% (inactive)	122%	-0.59 (inactive)	-7.7e-05 (inactive)	0.00305 (inactive)	4.56% (inactive)	14.8% (inactive)	–	–
CCOc1ccc2[nH]c(=O)c(CN(CCOC)C(=O)N3CCOCC3)cc2c1	373	2.4% (inactive)	-4% (inactive)	90.4%	-3.2% (inactive)	99.9%	-0.395 (inactive)	3.3e-05 (inactive)	0.0064 (inactive)	3.22% (inactive)	12.3% (inactive)	–	–
Cc1cc(C)n(CCCNC(=O)c2ccc3c(c2)NC(=O)CS3)n1	722	-0.6% (inactive)	-34.8% (inactive)	87.8%	10.7% (inactive)	106%	-0.416 (inactive)	-1.2e-05 (inactive)	0.00708 (inactive)	14.3% (inactive)	28.3% (inactive)	–	–
CCOc1ccccc1NS(=O)(=O)c1c(C)noc1C	389	5.5% (inactive)	42.8% (inactive)	97.1%	-3.1% (inactive)	111%	-0.461 (inactive)	4.7e-05 (inactive)	0.00758 (inactive)	0.4% (inactive)	24.4% (inactive)	–	–
Cc1noc(NS(=O)(=O)c2ccc(N3C(=O)c4ccccc4C3=O)cc2)c1C	754	-11.1% (inactive)	6.1% (inactive)	104%	-0.4% (inactive)	93.6%	-0.533 (inactive)	-3.7e-05 (inactive)	0.00521 (inactive)	6.19% (inactive)	25.2% (inactive)	–	–
